Measured values taken from ChEMBL document CHEMBL1135836, “Cyclodextrin-derived host molecules as reversal agents for the neuromuscular blocker rocuronium bromide: synthesis and structure-activity relationships” (J Med Chem, 2002).

Columns and labels:
Format in all cases: functional
Mus musculus [1] = species on record: Mus musculus; test: In vitro reversal activity versus ~90% block by rocuronium in isolated mouse hemidiaphragm, expressed as effective conc.
Cavia porcellus [2] = test: In vivo reversal activity versus ~90% block by rocuronium in guinea pig, expressed as % of maximum reversal at 8 umol/kg conc.
Method in brief: (§1)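 Male Dunkin-Hartley guinea pigs (600-900 g) anaesthetized ip with pentobarbitone 10 mg/kg plus urethane 1000 mg/kg, tracheotomized and artificially ventilated. Continuous iv rocuronium bromide infusion (~10 nmol kg-1 min-1) raised until steady-state twitch block of 85-90%. Increasing single iv doses of reversal agent given by a separate catheter. Max reversal is peak twitch recovery versus preblock height at highest dose tested; means ± SEM, n ≥ 2 or single experiment.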

Cavia porcellus [3] = test: In vivo reversal activity versus ~90% block by rocuronium in guinea pig
Method in brief: (§2)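 Male Dunkin-Hartley guinea pigs (600-900 g), anaesthetized ip with pentobarbitone 10 mg/kg plus urethane 1000 mg/kg, tracheotomized and ventilated. Continuous iv rocuronium infusion (~10 nmol kg-1 min-1) was raised to a steady 85-90% block. Increasing iv doses of agent were given cumulatively. ED50 = 50% recovery versus preblock twitch, by regression. Mean ± SEM of at least two experiments, or one.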

Mus musculus [4] = species on record: Mus musculus; test: In vitro reversal activity versus ~90% block by rocuronium in isolated mouse hemidiaphragm, expressed as % of maximum reversal at 18 uM conc.
Cavia porcellus [5] = test: In vivo reversal activity versus ~90% block by rocuronium in guinea pig, expressed as % of maximum reversal at 2 umol/kg conc.; method in brief: as §1
Mus musculus [6] = species on record: Mus musculus; test: In vitro reversal activity versus ~90% block by rocuronium in isolated mouse hemidiaphragm, expressed as % of maximum reversal at 7.2 uM conc.
Cavia porcellus [7] = test: In vivo reversal activity versus ~90% block by rocuronium in guinea pig, expressed as % of maximum reversal at 16 umol/kg conc.; method in brief: as §1
Mus musculus [8] = species on record: Mus musculus; test: In vitro reversal activity versus ~90% block by rocuronium in isolated mouse hemidiaphragm, expressed as % of maximum reversal at 360 uM conc.
Cavia porcellus [9] = test: In vivo reversal activity versus ~90% block by rocuronium in guinea pig, expressed as % of maximum reversal at 15 umol/kg conc.; method in brief: as §1
Cavia porcellus [10] = test: In vivo reversal activity versus ~90% block by rocuronium in guinea pig, expressed as % of maximum reversal at 31.8 umol/kg conc.; method in brief: as §1
Mus musculus [11] = species on record: Mus musculus; test: In vitro reversal activity versus ~90% block by rocuronium in isolated mouse hemidiaphragm, expressed as % of maximum reversal at 180 uM conc.
Cavia porcellus [12] = test: In vivo reversal activity versus ~90% block by rocuronium in guinea pig, expressed as % of maximum reversal at 2.8 umol/kg conc.; method in brief: as §1
Cavia porcellus [13] = test: In vivo reversal activity versus ~90% block by rocuronium in guinea pig, expressed as % of maximum reversal at 3.6 umol/kg conc.; method in brief: as §1
Mus musculus [14] = species on record: Mus musculus; test: In vitro reversal activity versus ~90% block by rocuronium in isolated mouse hemidiaphragm, expressed as % of maximum reversal at 9 uM conc.
Cavia porcellus [15] = test: In vivo reversal activity versus ~90% block by rocuronium in guinea pig, expressed as % of maximum reversal at 1.6 umol/kg conc.; method in brief: as §2
Cavia porcellus [16] = test: In vivo reversal activity versus ~90% block by rocuronium in guinea pig, expressed as % of maximum reversal. at a conc. of 0.08 uM
Mus musculus [17] = species on record: Mus musculus; test: In vitro reversal activity versus ~90% block by rocuronium in isolated mouse hemidiaphragm, expressed as % of maximum reversal

| Compound | EC50 (Mus musculus [1]) [µM] | ED50 (Cavia porcellus [3]) [µmol/kg] | Max reversal (Mus musculus [6]) [%] | also measured |
| --- | --- | --- | --- | --- |
| O=C([O-])Cc1cccc(SCC2O[C@@H]3O[C@@H]4C(CSc5cccc(CC(=O)[O-])c5)O[C@H](O[C@@H]5C(CSc6cccc(CC(=O)[O-])c6)O[C@H](O[C@@H]6C(CSc7cccc(CC(=O)[O-])c7)O[C@H](O[C@@H]7C(CSc8cccc(CC(=O)[O-])c8)O[C@H](O[C@@H]8C(CSc9cccc(CC(=O)[O-])c9)O[C@H](O[C@@H]9C(CSc%10cccc(CC(=O)[O-])c%10)O[C@H](O[C@@H]%10C(CSc%11cccc(CC(=O)[O-])c%11)O[C@H](O[C@H]2C(O)C3O)C(O)C%10O)C(O)C9O)C(O)C8O)C(O)C7O)C(O)C6O)C(O)C5O)C(O)C4O)c1.[Na+].[Na+].[Na+].[Na+].[Na+].[Na+].[Na+].[Na+] (some centres undefined) | 1.7 | 0.53 | 99.1 | Max reversal (Cavia porcellus [5]): 104.6% |
| O=C([O-])CCSCC1O[C@@H]2O[C@@H]3C(CSCCC(=O)[O-])O[C@H](O[C@@H]4C(CSCCC(=O)[O-])O[C@H](O[C@@H]5C(CSCCC(=O)[O-])O[C@H](O[C@@H]6C(CSCCC(=O)[O-])O[C@H](O[C@@H]7C(CSCCC(=O)[O-])O[C@H](O[C@H]1C(O)C2O)C(O)C7O)C(O)C6O)C(O)C5O)C(O)C4O)C(O)C3O.[Na+].[Na+].[Na+].[Na+].[Na+].[Na+] (some centres undefined) | > 360 | > 16 |  | Max reversal (Cavia porcellus [7]): 3.2%; Max reversal (Mus musculus [8]): 0% |
| CC(C)(CSCC1O[C@@H]2O[C@@H]3C(CSCC(C)(C)C(=O)[O-])O[C@H](O[C@@H]4C(CSCC(C)(C)C(=O)[O-])O[C@H](O[C@@H]5C(CSCC(C)(C)C(=O)[O-])O[C@H](O[C@@H]6C(CSCC(C)(C)C(=O)[O-])O[C@H](O[C@@H]7C(CSCC(C)(C)C(=O)[O-])O[C@H](O[C@@H]8C(CSCC(C)(C)C(=O)[O-])O[C@H](O[C@@H]9C(CSCC(C)(C)C(=O)[O-])O[C@H](O[C@H]1C(O)C2O)C(O)C9O)C(O)C8O)C(O)C7O)C(O)C6O)C(O)C5O)C(O)C4O)C(O)C3O)C(=O)[O-].[Na+].[Na+].[Na+].[Na+].[Na+].[Na+].[Na+].[Na+] (some centres undefined) | 20.3 | 1.32 |  | Max reversal (Cavia porcellus [9]): 98.8%; Max reversal (Mus musculus [4]): 47.6% |
| O=C([O-])CCc1ccc(SCC2O[C@@H]3O[C@@H]4C(CSc5ccc(CCC(=O)[O-])cc5)O[C@H](O[C@@H]5C(CSc6ccc(CCC(=O)[O-])cc6)O[C@H](O[C@@H]6C(CSc7ccc(CCC(=O)[O-])cc7)O[C@H](O[C@@H]7C(CSc8ccc(CCC(=O)[O-])cc8)O[C@H](O[C@@H]8C(CSc9ccc(CCC(=O)[O-])cc9)O[C@H](O[C@@H]9C(CSc%10ccc(CCC(=O)[O-])cc%10)O[C@H](O[C@@H]%10C(CSc%11ccc(CCC(=O)[O-])cc%11)O[C@H](O[C@H]2C(O)C3O)C(O)C%10O)C(O)C9O)C(O)C8O)C(O)C7O)C(O)C6O)C(O)C5O)C(O)C4O)cc1.[Na+].[Na+].[Na+].[Na+].[Na+].[Na+].[Na+].[Na+] (some centres undefined) | 3 | 1.01 | 95.4 | Max reversal (Cavia porcellus [12]): 94.3% |
| O=C([O-])c1ccccc1C(=O)NCCCSCC1O[C@@H]2O[C@@H]3C(CSCCCNC(=O)c4ccccc4C(=O)[O-])O[C@H](O[C@@H]4C(CSCCCNC(=O)c5ccccc5C(=O)[O-])O[C@H](O[C@@H]5C(CSCCCNC(=O)c6ccccc6C(=O)[O-])O[C@H](O[C@@H]6C(CSCCCNC(=O)c7ccccc7C(=O)[O-])O[C@H](O[C@@H]7C(CSCCCNC(=O)c8ccccc8C(=O)[O-])O[C@H](O[C@@H]8C(CSCCCNC(=O)c9ccccc9C(=O)[O-])O[C@H](O[C@@H]9C(CSCCCNC(=O)c%10ccccc%10C(=O)[O-])O[C@H](O[C@H]1C(O)C2O)C(O)C9O)C(O)C8O)C(O)C7O)C(O)C6O)C(O)C5O)C(O)C4O)C(O)C3O.[Na+].[Na+].[Na+].[Na+].[Na+].[Na+].[Na+].[Na+] (some centres undefined) | 0.1 | 0.27 | 90.7 | Max reversal (Cavia porcellus [15]): 83% |
| CN(C)C(=O)Oc1cccc([N+](C)(C)C)c1.[Br-] [NEOSTIGMINE BROMIDE] | 0.9 | 0.04 |  | Max reversal (Cavia porcellus [16]): 65.3%; Max reversal (Mus musculus [17]): 74.4% |

Further lines, with some results ahead:

| EC50 (Mus musculus [1]) [µM] | Compound | ED50 (Cavia porcellus [3]) [µmol/kg] | Max reversal (Mus musculus [6]) [%] | also measured |
| --- | --- | --- | --- | --- |
| 9.5 | CC(CSCC1O[C@@H]2O[C@@H]3C(CSCC(C)C(=O)[O-])O[C@H](O[C@@H]4C(CSCC(C)C(=O)[O-])O[C@H](O[C@@H]5C(CSCC(C)C(=O)[O-])O[C@H](O[C@@H]6C(CSCC(C)C(=O)[O-])O[C@H](O[C@@H]7C(CSCC(C)C(=O)[O-])O[C@H](O[C@@H]8C(CSCC(C)C(=O)[O-])O[C@H](O[C@@H]9C(CSCC(C)C(=O)[O-])O[C@H](O[C@H]1C(O)C2O)C(O)C9O)C(O)C8O)C(O)C7O)C(O)C6O)C(O)C5O)C(O)C4O)C(O)C3O)C(=O)[O-].[Na+].[Na+].[Na+].[Na+].[Na+].[Na+].[Na+].[Na+] (some centres undefined) | 0.73 |  | Max reversal (Cavia porcellus [2]): 97.8%; Max reversal (Mus musculus [4]): 77.5% |
| 32.8 | O=C([O-])CCc1ccc(SCC2O[C@@H]3O[C@@H]4C(CO)O[C@H](O[C@@H]5C(CO)O[C@H](O[C@@H]6C(CO)O[C@H](O[C@@H]7C(CO)O[C@H](O[C@@H]8C(CO)O[C@H](O[C@@H]9C(CO)O[C@H](O[C@@H]%10C(CO)O[C@H](O[C@H]2C(O)C3O)C(O)C%10O)C(O)C9O)C(O)C8O)C(O)C7O)C(O)C6O)C(O)C5O)C(O)C4O)cc1.[Na+] (some centres undefined) | 3.33 |  | Max reversal (Cavia porcellus [10]): 93.8%; Max reversal (Mus musculus [4]): 36.2% |
| 50.3 | O=C([O-])c1ccc(SCC2O[C@@H]3O[C@@H]4C(CO)O[C@H](O[C@@H]5C(CO)O[C@H](O[C@@H]6C(CO)O[C@H](O[C@@H]7C(CO)O[C@H](O[C@@H]8C(CO)O[C@H](O[C@@H]9C(CO)O[C@H](O[C@@H]%10C(CO)O[C@H](O[C@H]2C(O)C3O)C(O)C%10O)C(O)C9O)C(O)C8O)C(O)C7O)C(O)C6O)C(O)C5O)C(O)C4O)cc1.[Na+] (some centres undefined) | 0.94 |  | Max reversal (Mus musculus [11]): 94.7%; Max reversal (Cavia porcellus [2]): 102.4% |
| 4 | OCCSCC1O[C@@H]2O[C@@H]3C(CSCCO)O[C@H](O[C@@H]4C(CSCCO)O[C@H](O[C@@H]5C(CSCCO)O[C@H](O[C@@H]6C(CSCCO)O[C@H](O[C@@H]7C(CSCCO)O[C@H](O[C@@H]8C(CSCCO)O[C@H](O[C@@H]9C(CSCCO)O[C@H](O[C@H]1C(O)C2O)C(O)C9O)C(O)C8O)C(O)C7O)C(O)C6O)C(O)C5O)C(O)C4O)C(O)C3O (some centres undefined) | 0.21 | 86.4 | Max reversal (Cavia porcellus [5]): 95.8% |
| 4.1 | OCCCSCC1O[C@@H]2O[C@@H]3C(CSCCCO)O[C@H](O[C@@H]4C(CSCCCO)O[C@H](O[C@@H]5C(CSCCCO)O[C@H](O[C@@H]6C(CSCCCO)O[C@H](O[C@@H]7C(CSCCCO)O[C@H](O[C@@H]8C(CSCCCO)O[C@H](O[C@@H]9C(CSCCCO)O[C@H](O[C@H]1C(O)C2O)C(O)C9O)C(O)C8O)C(O)C7O)C(O)C6O)C(O)C5O)C(O)C4O)C(O)C3O (some centres undefined) | 0.52 |  | Max reversal (Cavia porcellus [13]): 98.3%; Max reversal (Mus musculus [14]): 96.5% |
